By inhibition is commonly meant the percentage by which the read-out fell short of the control. Read a low inhibition as little suppression.

Molecules are shown by their SMILES. Activity calls are given as the source filed them. How the calls were made is not given here. Where only a bound is given, the exact number is not on record here.

Drawing on ChEMBL document CHEMBL1629474, “Massive screening yields novel and selective Trypanosoma cruzi triosephosphate isomerase dimer-interface-irreversible inhibitors with anti-trypanosomal activity” (Eur J Med Chem, 2010), this text covers Ratio, inhibition and Activity for 53 compounds.

A short description of assay [1]: Selectivity for Trypanosoma cruzi triosephosphate isomerase over human triosephosphate isomerase.
In assay [2] the target is Triosephosphate isomerase, glycosomal (Trypanosoma cruzi) (UniProt P52270). Briefly: Inhibition of Trypanosoma cruzi triosephosphate isomerase at 400 uM after 2 hrs. The essentials:
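Recombinant E. coli-expressed enzyme, dialyzed into 100 mM triethanolamine/10 mM EDTA pH 7.4, was incubated with compound (DMSO stock) in 100 mM triethanolamine, 10 mM EDTA, pH 7.4, 10% DMSO at 36 °C for 2 h. An aliquot was then assayed for activity (glyceraldehyde 3-phosphate to dihydroxyacetone phosphate, α-glycerol phosphate dehydrogenase-coupled) with 5 ng enzyme. Irreversible inhibition was scored as loss of activity; means of two experiments.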

The subject of assay [3] is Trypanosoma cruzi. Briefly: Antiparasitic activity against Trypanosoma cruzi T2 epimastigotes assessed as growth inhibition at 25 uM after 5 days. The class given is functional. The essentials: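 Late-log epimastigotes were grown axenically at 28 °C in BHI-tryptose with 5% fetal calf serum and seeded at 2×10^6/mL in medium containing compound (DMSO stock; final DMSO ≤1%, 1% DMSO control). Growth was read as A590 at day 0 and day 5. Inhibition = {1 − [(Ap − A0p)/(Ac − A0c)]} × 100. Means of two experiments.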

Triosephosphate isomerase, glycosomal (Trypanosoma cruzi), sequence (P52270 whole entry): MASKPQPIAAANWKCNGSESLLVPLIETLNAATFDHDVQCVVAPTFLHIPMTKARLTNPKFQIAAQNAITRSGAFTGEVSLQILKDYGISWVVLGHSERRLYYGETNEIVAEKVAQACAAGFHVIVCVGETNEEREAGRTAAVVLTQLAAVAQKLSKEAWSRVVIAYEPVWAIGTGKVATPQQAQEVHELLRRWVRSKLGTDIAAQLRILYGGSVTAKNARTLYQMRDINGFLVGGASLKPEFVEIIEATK

In the case of `COc1ccc(C(=O)/C=C/c2ccc3no[n+]([O-])c3c2)cc1`, the Ratio in assay [1] was more than 4. In assay [2], this compound came in with an inhibition of 45%. Moreover, the outcome in assay [3] was Active.

Take `Cc1ccc(S(=O)(=O)NCc2ccco2)cc1`: the Ratio in assay [1] is more than 4. In assay [2], this compound showed an inhibition of 8%. Besides, the outcome in assay [3] was Active.

As to `O=C1CC(=O)N(CCc2ccccc2)S(=O)(=O)N1CCc1ccccc1`, the Ratio in assay [1] was more than 4. In assay [2], the inhibition was determined as 0%. Further, the result in assay [3] was Active.

On to `COc1ccc(/C=C/c2c(C)nnc[n+]2[O-])cc1`, for which the Ratio in assay [1] was more than 4. In assay [2], this compound returned an inhibition of 11%. For the same compound, the outcome in assay [3] was Active.

Regarding `Cc1nnc[n+]([O-])c1/C=C/c1ccc2c(c1)OCO2`, the Ratio in assay [1] was more than 4. The inhibition in assay [2] was found to be 40%. In assay [3], the result was Active.

Turning to `[O-][n+]1onc2ccc(/C=N/N=C/c3ccccc3O)cc21`, the Ratio in assay [1] is more than 4. For the same compound, the inhibition in assay [2] is 24%. For the same compound, the result in assay [3] was Active.

For the compound `O=c1c2cc([N+](=O)[O-])ccc2n2n1CCOCC2`, the Ratio in assay [1] was more than 4. Besides, in assay [2], the inhibition is 12%. In addition, the result in assay [3] was Active.

Regarding `COc1ccc(NCc2c(-c3ccccc3)no[n+]2[O-])cc1`, in assay [1], the Ratio is more than 4. In addition, in assay [2], the inhibition was 39%. Moreover, the outcome in assay [3] was Active.

On to `CCOC(=O)c1nsc(-c2cc(C(C)(C)C)c(O)c(C(C)(C)C)c2)n1`, for which the Ratio in assay [1] is more than 4. Further, the inhibition in assay [2] came to 65%. Besides, the result in assay [3] was Active.

Take `CN(C)CCCNS(=O)(=O)NCCCN(C)C`: the Ratio in assay [1] is more than 4. The compound further returned an inhibition in assay [2] of 0%. In addition, the result in assay [3] was Active.

On to `[O-][n+]1onc(-c2ccccc2)c1CN1CCSCC1`, for which the Ratio in assay [1] was more than 4. In assay [2], this compound registered an inhibition of 47%. In assay [3], the outcome was Active.

As for `C/C(=C\c1ccc(N(C)C)cc1)[N+](=O)[O-]`, the Ratio in assay [1] is more than 4. The compound also gave an inhibition in assay [2] of 24%. In assay [3], the result was Active.

With `Cc1ccc2no[n+]([O-])c2c1`, the Ratio in assay [1] is more than 4. In assay [2], the inhibition came out at 8%. In addition, the result in assay [3] was Active.

Turning to `CCOC(=O)c1[nH]c(=O)n(CCc2ccccc2)c1C`, the Ratio in assay [1] was more than 4. This compound also returned an inhibition in assay [2] of 0%. The result in assay [3] was Active.

With `[O-][n+]1onc2ccc(/C=N/O)cc21`, the Ratio in assay [1] is more than 4. In assay [2], this compound yielded an inhibition of 27%. The result in assay [3] was Active.

Take `O=[N+]([O-])c1ccc2c(c1)c(OCc1ccccc1)nn2CCOCCN1CCSCC1`: the Ratio in assay [1] was more than 4. Also, the inhibition in assay [2] is 12%. In addition, the result in assay [3] was Active.

Turning to `CCCCCCOC(=O)N/N=C/C=C/c1ccc([N+](=O)[O-])o1`, in assay [1], the Ratio is more than 4. The same compound yielded an inhibition in assay [2] of 39%. In assay [3], the result was Active.

For the compound `O=c1c2cc([N+](=O)[O-])ccc2n2n1CCCCC2`, the Ratio in assay [1] is more than 4. For the same compound, in assay [2], the inhibition was determined as 4%. For the same compound, the outcome in assay [3] was Active.

In the case of `C=CCNC(=S)N/N=C/c1ccc2c(c1)[n+]([O-])c(C#N)c(N)[n+]2[O-]`, in assay [1], the Ratio was more than 4. In assay [2], this compound registered an inhibition of 45%. The result in assay [3] was Active.

Take `N#Cc1c2ccccc2[n+]([O-])n1-c1cccc2ccccc12`: in assay [1], the Ratio is more than 4. Moreover, the inhibition in assay [2] came out at 16%. The outcome in assay [3] was Active.

As for `Cc1nnc(C)[n+]([O-])c1/C=C/c1ccc(N(C)C)cc1`, in assay [1], the Ratio is more than 4. The inhibition in assay [2] came to 26%. In addition, the outcome in assay [3] was Active.

Take `CCN(CC)CCCNS(=O)(=O)NCCCN(CC)CC`: the Ratio in assay [1] was more than 4. The compound also gave an inhibition in assay [2] of 0%. Moreover, the outcome in assay [3] was Active.

Regarding `CCCCCCNS(=O)(=O)NCCCCCC`, the Ratio in assay [1] is more than 4. The compound further displayed an inhibition in assay [2] of 0%. Also, the outcome in assay [3] was Active.

For `Cc1nnsc1CO`, in assay [1], the Ratio is more than 4. For the same compound, the inhibition in assay [2] was determined as 29%. In addition, the outcome in assay [3] was Active.

Consider `O=S(=O)(/C=C/c1ccc2no[n+]([O-])c2c1)c1ccc(F)cc1`, for which the Ratio in assay [1] is more than 4. The same compound showed an inhibition in assay [2] of 15%. Also, in assay [3], the result was Active.

On to `CC1(C)[N+]([O-])=c2ccc(COc3ccc(C=O)cc3)cc2=[N+]1[O-]`, for which the Ratio in assay [1] is more than 4. For the same compound, the inhibition in assay [2] was 26%. Further, the outcome in assay [3] was Active.

Regarding `CCCCCCCCOC(=O)N/N=C/C=C/c1ccc([N+](=O)[O-])o1`, in assay [1], the Ratio is more than 4. For the same compound, the inhibition in assay [2] amounted to 0%. Besides, the outcome in assay [3] was Active.

As to `CC(=O)NCc1ccccc1`, the Ratio in assay [1] was more than 4. Also, the inhibition in assay [2] was determined as 32%. In assay [3], the outcome was Active.

As to `COCCNC(=O)N/N=C/C=C/c1ccc([N+](=O)[O-])o1`, the Ratio in assay [1] was more than 4. The inhibition in assay [2] came out at 0%. The outcome in assay [3] was Active.

`C=CCNC(=S)N/N=C/c1ccc2c(c1)=[N+]([O-])C(C)(C)[N+]=2[O-]`: the Ratio in assay [1] was more than 4. Further, in assay [2], the inhibition came out at 33%. In assay [3], the outcome was Active.

`CCCCCCNC(=O)N/N=C/c1c(-c2ccccc2)no[n+]1[O-]`: in assay [1], the Ratio is more than 4. This compound also yielded an inhibition in assay [2] of 4%. Further, the outcome in assay [3] was Active.

`Cc1c(C=O)no[n+]1[O-]`: the Ratio in assay [1] is more than 4. Moreover, the inhibition in assay [2] was 27%. In assay [3], the result was Active.

As for `[O-][n+]1onc(-c2ccccc2)c1CN1CCN(c2ncccn2)CC1`, the Ratio in assay [1] was more than 4. Further, the inhibition in assay [2] was 8%. For the same compound, the result in assay [3] was Active.

Regarding `CC1[N+]([O-])=c2ccc(Cc3ccccc3)cc2=[N+]1[O-]` (centres undefined), in assay [1], the Ratio was more than 4. This compound gave an inhibition in assay [2] of 25%. For the same compound, the outcome in assay [3] was Active.

Turning to `CCCCCCNC(=O)N/N=C/C=C/c1ccc([N+](=O)[O-])o1`, the Ratio in assay [1] is more than 4. The inhibition in assay [2] is 72%. The result in assay [3] was Active.

Take `CCCN(CCOCCn1nc(OCc2ccccc2)c2cc([N+](=O)[O-])ccc21)CCC(C)C1CC=C(C)CC1` (centres undefined): the Ratio in assay [1] was more than 4. The inhibition in assay [2] is 0%. Moreover, the outcome in assay [3] was Active.

`N#Cc1ccc(C=Cc2ccc3no[n+]([O-])c3c2)cc1`: the Ratio in assay [1] is more than 4. In assay [2], this compound gave an inhibition of 0%. Besides, the result in assay [3] was Active.

Consider `NC1=NS(=O)(=O)N=C(N)C1`, for which the Ratio in assay [1] is more than 4. For the same compound, the inhibition in assay [2] is 0%. Also, the outcome in assay [3] was Active.

As to `O=[N+]([O-])c1ccccc1C=Cc1ccc2no[n+]([O-])c2c1`, the Ratio in assay [1] is more than 4. The same compound returned an inhibition in assay [2] of 11%. Also, the result in assay [3] was Active.

Turning to `[O-][n+]1onc2ccc(C=Cc3ccccc3F)cc21`, the Ratio in assay [1] is more than 4. This compound returned an inhibition in assay [2] of 9%. The outcome in assay [3] was Active.

`NC(=O)N/N=C/C=C/c1ccc([N+](=O)[O-])o1`: the Ratio in assay [1] was more than 4. In addition, in assay [2], the inhibition worked out at 13%. Further, the outcome in assay [3] was Active.

With `Nc1ccc2c(c1)[n+]([O-])c1cc(Br)ccc1[n+]2[O-]`, the Ratio in assay [1] is more than 4. In addition, the inhibition in assay [2] amounted to 59%. Further, the result in assay [3] was Active.

Consider `CCCCNS(=O)(=O)NCCCC`, for which, in assay [1], the Ratio is more than 4. In assay [2], this compound showed an inhibition of 0%. Moreover, the outcome in assay [3] was Active.

On to `Oc1ccc(N/C(S)=N/c2ccccc2)cc1`, for which the Ratio in assay [1] is more than 4. Moreover, in assay [2], the inhibition turned out to be 24%. Also, in assay [3], the outcome was Active.

On to `O=Cc1cccc(OCCCN2C(=O)c3ccccc3C2=O)c1`, for which the Ratio in assay [1] was more than 4. In assay [2], this compound returned an inhibition of 0%. Further, the result in assay [3] was Active.

In the case of `COC(=O)N/N=C/c1c(C)no[n+]1[O-]`, in assay [1], the Ratio was more than 4. In addition, the inhibition in assay [2] worked out at 2%. Also, the result in assay [3] was Active.

With `Cc1nnc[n+]([O-])c1/C=C/c1ccc(Cl)cc1`, the Ratio in assay [1] was more than 4. In assay [2], this compound yielded an inhibition of 15%. Besides, the outcome in assay [3] was Active.

On to `CCCCNC(=O)N/N=C/c1ccc([N+](=O)[O-])s1`, for which, in assay [1], the Ratio was more than 4. In assay [2], this compound returned an inhibition of 18%. In addition, the outcome in assay [3] was Active.

On to `O=C(NCCc1ccccc1)N/N=C/c1ccc2no[n+]([O-])c2c1`, for which the Ratio in assay [1] is more than 4. For the same compound, the inhibition in assay [2] stood at 38%. Besides, in assay [3], the result was Active.

Take `COCCNC(=O)/C=C/c1ccc([N+](=O)[O-])o1`: the Ratio in assay [1] is more than 4. In assay [2], this compound gave an inhibition of 0%. The outcome in assay [3] was Active.

For `[O-][n+]1onc(-c2ccccc2)c1CCl`, in assay [1], the Ratio is more than 4. The inhibition in assay [2] is 65%. Also, the result in assay [3] was Active.

With `CNC(=S)N/N=C/C=C/c1ccc([N+](=O)[O-])o1`, the Ratio in assay [1] was more than 4. The inhibition in assay [2] worked out at 9%. For the same compound, in assay [3], the result was Active.

As for `[O-][n+]1onc2ccc(C=Cc3ccc(C(F)(F)F)cc3)cc21`, the Ratio in assay [1] was more than 4. In assay [2], this compound gave an inhibition of 33%. Besides, in assay [3], the outcome was Active.
